Data published in ChEMBL document CHEMBL4610115, “Azidothymidine "Clicked" into 1,2,3-Triazoles: First Report on Carbonic Anhydrase-Telomerase Dual-Hybrid Inhibitors” (J Med Chem, 2020).
Active and inactive are the calls of the source. The rule behind the calls is not given here.

Experiments:
HT-29 = experiment: Effect on telomerase mRNA expression in human HT-29 cells at 20 uM incubated for 48 hrs by real-time RT-PCR analysis; assay type: ADME, cell-based; conditions: ht-29, 48 h
Summary of the method: (§1)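 PC3 and HT-29 cells were grown in RPMI-1640 with 10% FBS at 37 °C under 5% CO2, after mycoplasma testing. Cells were exposed to a final 20 μM for 48 h. hTERT mRNA was measured and normalized to 18S RNA, with standard curves from serial cDNA dilutions (1:40–1:320). Runs were done in quadruplicate; results are mean ± SEM, compared by Student's t-test.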

PC-3 = experiment: Effect on telomerase mRNA expression in human PC3 cells at 20 uM incubated for 48 hrs by real-time RT-PCR analysis; assay type: ADME, cell-based; conditions: pc-3, 48 h; summary of the method: as §1
[1] = biological target: Telomerase reverse transcriptase (Homo sapiens) (UniProt O14746); experiment: Inhibition of telomerase in human HT-29 cells at 20 uM incubated for 48 hrs by TRAP assay; assay type: cell-based
Summary of the method: (§2)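 Mycoplasma-tested PC3 or HT-29 cells in RPMI-1640/10% FBS were exposed to a final 20 μM for 48 h. Cells were lysed in CHAPS/glycerol Tris buffer (pH 7.5), and 5 μg extract protein was used for TS-primer elongation (30 min, 37 °C) followed by CX-primer/Taq PCR for 30 cycles. Products were run on 12% nondenaturing PAGE with SYBR Green I densitometry. Quadruplicate; mean ± SEM; t-test.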

[2] = biological target: Telomerase reverse transcriptase (Homo sapiens) (UniProt O14746); experiment: Inhibition of telomerase in human PC3 cells at 20 uM incubated for 48 hrs by TRAP assay; assay type: cell-based; conditions: PC-3; summary of the method: as §2
Carbonic anhydrase 9 = Carbonic anhydrase 9 (Homo sapiens, UniProt Q16790); experiment: Inhibition of human CA9 pre-incubated for 15 mins by stopped flow CO2 hydrase assay

Sequence of Telomerase reverse transcriptase (Homo sapiens) (O14746 whole entry): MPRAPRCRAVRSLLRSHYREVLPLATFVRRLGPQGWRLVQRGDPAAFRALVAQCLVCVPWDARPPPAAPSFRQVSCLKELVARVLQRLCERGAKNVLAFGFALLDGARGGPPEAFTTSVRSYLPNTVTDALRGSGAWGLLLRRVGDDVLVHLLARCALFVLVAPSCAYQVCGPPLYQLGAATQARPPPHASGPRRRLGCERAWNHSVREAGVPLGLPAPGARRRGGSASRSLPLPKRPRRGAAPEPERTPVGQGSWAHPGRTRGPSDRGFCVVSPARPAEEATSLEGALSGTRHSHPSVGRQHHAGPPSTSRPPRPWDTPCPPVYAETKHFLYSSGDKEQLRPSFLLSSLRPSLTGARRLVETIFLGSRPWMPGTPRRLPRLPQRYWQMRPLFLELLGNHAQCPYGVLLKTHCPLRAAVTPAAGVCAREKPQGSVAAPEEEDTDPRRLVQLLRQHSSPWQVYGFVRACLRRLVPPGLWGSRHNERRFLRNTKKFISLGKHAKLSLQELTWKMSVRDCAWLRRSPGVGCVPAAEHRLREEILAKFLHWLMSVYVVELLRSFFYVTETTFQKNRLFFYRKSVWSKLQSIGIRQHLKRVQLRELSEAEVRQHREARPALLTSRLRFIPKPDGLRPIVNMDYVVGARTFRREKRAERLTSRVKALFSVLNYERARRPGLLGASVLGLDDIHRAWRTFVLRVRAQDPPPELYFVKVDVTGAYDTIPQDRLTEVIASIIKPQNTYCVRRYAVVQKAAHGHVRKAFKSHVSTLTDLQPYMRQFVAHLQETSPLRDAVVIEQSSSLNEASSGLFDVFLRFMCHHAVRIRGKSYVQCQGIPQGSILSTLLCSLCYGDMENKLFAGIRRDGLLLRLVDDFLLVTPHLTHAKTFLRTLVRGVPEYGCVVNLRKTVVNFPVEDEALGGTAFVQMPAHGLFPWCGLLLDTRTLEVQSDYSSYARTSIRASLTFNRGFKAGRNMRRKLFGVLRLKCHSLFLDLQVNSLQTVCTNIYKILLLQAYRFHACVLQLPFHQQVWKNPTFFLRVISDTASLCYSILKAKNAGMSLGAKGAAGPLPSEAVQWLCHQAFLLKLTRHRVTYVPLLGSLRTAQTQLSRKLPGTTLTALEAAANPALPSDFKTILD

SMILES | Activity (HT-29) | Activity (PC-3) | inhibition [1] | inhibition [2] | Ki (Carbonic anhydrase 9)
Cc1cn([C@H]2C[C@H](n3cc(COc4ccc(S(N)(=O)=O)cc4)nn3)[C@@H](CO)O2)c(=O)[nH]c1=O | Non-Toxic | Non-Toxic | Active | Active | 
Cc1cn([C@H]2C[C@H](n3cc(C[Se]c4ccc(NC(=S)Nc5cccc(S(N)(=O)=O)c5)cc4)nn3)[C@@H](CO)O2)c(=O)[nH]c1=O | Non-Toxic | Non-Toxic | Active | Active | 
Cc1cn([C@H]2C[C@H](n3cc(COC(=O)c4ccc(S(N)(=O)=O)cc4)nn3)[C@@H](CO)O2)c(=O)[nH]c1=O | Non-Toxic | Non-Toxic | inactive | inactive | 
Cc1cn([C@H]2C[C@H](n3cc(COC(=O)c4ccc(Cl)c(S(N)(=O)=O)c4)nn3)[C@@H](CO)O2)c(=O)[nH]c1=O |  |  |  |  | 240 nM
Cc1cn([C@H]2C[C@H](n3cc(CNC(=O)c4ccc(S(N)(=O)=O)cc4)nn3)[C@@H](CO)O2)c(=O)[nH]c1=O | Non-Toxic | Non-Toxic | inactive | inactive | 
